Test results published in the EternaBench riboswitch data.

Tested on: MS2 coat protein
Test: apparent Kd, MS2 coat protein; higher = weaker binding; RNA-MaP array; FMN 200 µM where present
How it was run: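 Binding was read on Illumina sequencing-chip clusters where stalled E. coli RNA polymerase had transcribed each design. A titration of SNAP-549-labelled MS2 coat protein began at 0.7 or 1.5 nM and doubled to 3 µM, once without ligand and once with constant ligand, in 100 mM Tris-HCl pH 7.5, 80 mM KCl, 4 mM MgCl2, BSA, DTT, yeast tRNA and Tween-20. The apparent Kd is the median of filtered per-cluster binding-curve fits, based on green signal normalised to red-channel RNA signal and control-cluster median Fmax.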

[1] = designed as: OFF switch for flavin mononucleotide, no ligand
[2] = ligand present: flavin mononucleotide, designed as: OFF switch for flavin mononucleotide
[3] = designed as: ON switch for flavin mononucleotide, no ligand
[4] = ligand present: flavin mononucleotide, designed as: ON switch for flavin mononucleotide

Sequence | apparent Kd [1] | apparent Kd [2] | apparent Kd [3] | apparent Kd [4]
ACUAUACGAGGAUAUACUGACGGGCCUCAGGCGUCCAUCAGACAUGAGGAUCACCCAUGUAGAAGGCGUAUACU | 85.5 nM | 196 nM | – | –
AACAGGUUCACAUGAGGAUCACCCAUGUUAGCCUAAUGUAGGAGAAGGACGGUAGCUGGGCUGACGUAGGAUAUCCUACUGUGA | – | – | 5.08 nM | 5.11 nM
GAAGCACGCAUUAACAUGAGGAUCACCCAUGUGAAAACACGUGAGGAUAUCGAUCUGAAGAAGAUCGAGAAGGCACCGUGCUAA | – | – | 5.53 nM | 5.11 nM
CCUUUAUUUUCAGGAUAUCCGUUUAGGUAGAUAACAUGAGGAUCACCCAUGUCCAUGUUGUAAGUGGAGAAGGGAAAGAGUGGG | – | – | 182 nM | 120 nM
GUCUCGUCAGGAUAUGACGCUACAUUUUCUUUUUAGAAGAGUCAGAAGGGACAUGAGGAUCACCCAUGUGAUUC | 430 nM | 596 nM | – | –
GUGUACAGAGGAUAUACUGGAGCUAGGAAACUAGCAACCUCACAUGAGGAUCACCCAUGUAGAAGGCUGUACAC | 402 nM | 25.8 nM | – | –
GAACAUGAGGAUCACCCAUGUUCUCCAGAAGGCCGUACAUUUAAAAGUGGAUGGAUUAGUAUUGCGGAGGAUAUGGAGGUGCAA | – | – | 102 nM | 61.1 nM
CCUCCCUGAGGAUAUCCACCCUCAUACAUGAGGAUCACCCAUGUUCAACCCUGGGUUCCCGGAGAAGGCAGAUUUC | 115 nM | 134 nM | – | –
ACAUGAGGAUCACCCAUGUAUUACAUGGUUAUGUUUAUUAACAGAAGGCGAAAUUACCACUGUUUCGAGGAUAUGUAUUCUAUA | 65.5 nM | 63 nM | – | –
GGUACUCAAAGAGUACCAAAACGAACAUGAGGAUCACCCAUGUAGGAUAUGCUACUCAAAGAGUAGCAGAAGGACAUGUGCAGA | 29.6 nM | 149 nM | – | –
CAUACACAUGAGGAUCACCCAUGUGAGGAUAUGCGUACGUUGUCCGUAGGCGACGUGCGCAGAAGGCGCGAGGU | 37.7 nM | 35.9 nM | – | –
GUAGCAUACCGAGGAUAUUCUGGGCUUAAAUAAACAUGAGGAUCACCCAUGUGGCGAAAGCCUAGGGAGAAGGCGGAAUGCUAC | – | – | 13.7 nM | 13 nM
GGUGUCAUCGAGAAGGCCUCAACAUGAGGAUCACCCAUGUUGUAAUAUGGGAGGAUAUCGAUGAUACAGCUACGUUUCGUAGCG | – | – | 19.9 nM | 6.57 nM
AUCUGACAUGAGGAUCACCCAUGUAUUCGAGCAUGAGGAUAUAUGACUCGUCAUCGGCGGAUAGAAGGCAUGGUUG | – | – | 97.5 nM | 189 nM
UGUCUAUUUGAAGGAUAUCUAAGCAUAAACCGUAGAGAAGGUCAAUUAUACAUGAGGAUCACCCAUGUUGAGAUUGAUGGGUUU | 16.9 nM | 17.8 nM | – | –
AAUUAUUCAGGAGGAUAUCCCAGGACAUGAGGAUCACCCAUGUUCGGGUUGCCCUCAUGAACGCCGGAGAAGGCCUGAACGAAU | 13 nM | 17.1 nM | – | –
CCGAAUGUCACAGGAUAUGGUCCGGGCACGGGACCAGAAGGGUGAUCUCACAUGAGGAUCACCCAUGUGCAGGCGUUAGGCUGC | – | – | 18.6 nM | 86 nM
GCAUCCAAUGUGAGGAUAUACCUCUGGAUACAUAGGUAGAAGGCACAUGAGGAUCACCCAUGUUCCUAGGAUGC | 44.6 nM | 222 nM | – | –
UUUGGGUGGCUGGAGGAUAUUCGAGUGGUAACAUGAGGAUCACCCAUGUGUCGCGCGGUACACGAGGAGAAGGCUGGCGGCCGUU | – | – | 56.5 nM | 18.9 nM
CUUUCGUGAGGAUAUCAGUAGUAAAUAAAUAAAAUUACUACUGAGAAGGCACAUGAGGAUCACCCAUGUUCCUC | 23.6 nM | 144 nM | – | –
GUAAGUACGAGAGGAUAUUGACAUGAGGAUCACCCAUGUAUUUGGGAGUGUUCACUGAAUUCUUACGAGAAGGCUUGUACAUAC | 221 nM | 220 nM | – | –

Sequence | apparent Kd [1] | apparent Kd [2] | apparent Kd [3] | apparent Kd [4]
CGCUACGUUUCGUAGCAGUGUCAUCGAGAAGGCCCUGACAUGAGGAUCACCCAUGUUCCUGAAAAGGAGGAUAUCGAUGAUACA | – | – | 8.86 nM | 7.04 nM
AAAAAACAAGGAUAUACGAAGGAUGGUUAUCUUAAUUUUUGACAUGAGGAUCACCCAUGUAGAAGGUGUUAAAA | 37.9 nM | 76.2 nM | – | –
GGUUUGCGGCAGGAUAUCCAUCCGCGGUGUGGUGGAGAAGGGCUGACAUGAGGAUCACCCAUGUGCGUCCUGUU | 25.1 nM | 30.5 nM | – | –
AAUUCGUUCUAGAAGGUGCAUUUUUUAAACAUGCAAGGAUAUAGACAUGAGGAUCACCCAUGUCUAUGAGACAUCGGCCUCCUG | 6.3 nM | 13.3 nM | – | –
GCCAGGAUGUGAGGAUAUGCUGAGGAUAACUCAGCAGAAGGCACAUGAGGAUCACCCAUGUAAACCUAUAAUAAAUACCCUGGC | 12.1 nM | 24.4 nM | – | –
GUAGCAUACCGAGGAUAUUCAUACCGGAAACGGACAUGAGGAUCACCCAUGUUGCGAAAGCAUUGGGAGAAGGCGGAAUGCUAC | – | – | 919 nM | 55.8 nM
UUGGACGUCGUAGGAUAUGUAGGAUAUUCCUACAUGAGGAUCACCCAUGUUGACAUGGAAGAAGGACAGAAGGACGACGUCCAU | – | – | 173 nM | 4.59 nM
CGCACUUAGCGAGGAUAUGUAAAACAUGAGGAUCACCCAUGUGAUUUAGUAUCAAUUUUAAUGAAACAGAAGGCGCUUAGUGCG | 8.26 nM | 8.91 nM | – | –
GGCCGUUUACAUGAGGAUCACCCAUGUCCGGAUUGUUGGCCCAGAAGGCAUUACGAAUUCGGCUAUGAGGAUAUGGGUUACAAG | – | – | 215 nM | 119 nM
AAUAACAGAGGAUAUACUGUUUUAUGUGUUUGUUAUUUUGAACAUGAGGAUCACCCAUGUAGAAGGCUGAUUAA | 41.2 nM | 38.2 nM | – | –
GGAUAGGACAGAGGAUAUACCGAUAGGAGAUACUAUCGACUAGUCCUCACAUGAGGAUCACCCAUGUAGAAGGCUGUCCUAUCG | 23.3 nM | 234 nM | – | –
AAAAAACAUGAGGAUCACCCAUGUCUUUUGACAUGAGGAUAUGUACAGACUUCGGUCUGUACAGAAGGCAUGUAAA | – | – | 511 nM | 34.7 nM
CGACAUUUAGGAUAUACGGUUAUUGAGGUUUUUGUUAGUCGACAUGAGGAUCACCCAUGUAGAAGGAAAUGAGU | 34.6 nM | 49.4 nM | – | –
GUCAGCUCGUGAGGAUAUACAACACUGCUUCGGCAGUGUAUUAAGAUCACAUGAGGAUCACCCAUGUAGAAGGCACGAGCGGAU | 14.4 nM | 244 nM | – | –
GCCAUCGCAUGAGGAUAUGGUCUGGUUUCCAGACCAGAAGGCAUGUCAUAAGACAUGAGGAUCACCCAUGUAGUUAAGAUGGCA | – | – | 714 nM | 47.7 nM
UAGGACUACGUAGGAUAUUAAAUCAUGUACUACAUGAGGAUCACCCAUGUUAAUUUAUCAUCAGCUGAGAAGGACGUGGUAAAU | – | – | 104 nM | 61.7 nM
ACUGGUCGAGGAUAUACAUUCGUGCUUCGGCACGUAAGGUCACAUGAGGAUCACCCAUGUAGAAGGCGACCAGU | 40.1 nM | 207 nM | – | –
UUUUAUGUCAAAGGAUAUAUAAAUAAAUUUAUAACAUGAGGAUCACCCAUGUACUUUAGUAUGAGGUAGAAGGUUGAUAAGAGA | – | – | 35.4 nM | 23.3 nM
GCAAUCGAGGGAGGAUAUUGUGAGAUGGUGACAUGAGGAUCACCCAUGUGACGAGAAGGCCCAGUGCGCCCGCUUAACUGCUGA | 37.4 nM | 210 nM | – | –
AUAGGCCUAGGAUAUACAUGAGGAUCACCCAUGUUAAUACUUCAAUCAAGUUAAUAGUGUAGAAGGAGGAAUAA | 27.6 nM | 32.4 nM | – | –
AGAGAAUACUCAGGAUAUCUUAAUAGAAAGAAUAGAGAAGGGAGACAUGAGGAUCACCCAUGUGAAGUCUUGAGACUACAUGGU | 291 nM | 442 nM | – | –
